In ChEMBL document CHEMBL1146933, “In silico identification of novel EGFR inhibitors with antiproliferative activity against cancer cells” (Bioorg Med Chem Lett, 2006):
Active and inactive are the calls of the source. No cut-off for these calls is given here.

molecular target: T1, Epidermal growth factor receptor (Homo sapiens, UniProt P00533); test: Inhibition of EGFR kinase activity at 10 uM; set-up: scale not given: the % may be the effect or the level left; conditions: not given
T1 sequence (P00533 whole entry): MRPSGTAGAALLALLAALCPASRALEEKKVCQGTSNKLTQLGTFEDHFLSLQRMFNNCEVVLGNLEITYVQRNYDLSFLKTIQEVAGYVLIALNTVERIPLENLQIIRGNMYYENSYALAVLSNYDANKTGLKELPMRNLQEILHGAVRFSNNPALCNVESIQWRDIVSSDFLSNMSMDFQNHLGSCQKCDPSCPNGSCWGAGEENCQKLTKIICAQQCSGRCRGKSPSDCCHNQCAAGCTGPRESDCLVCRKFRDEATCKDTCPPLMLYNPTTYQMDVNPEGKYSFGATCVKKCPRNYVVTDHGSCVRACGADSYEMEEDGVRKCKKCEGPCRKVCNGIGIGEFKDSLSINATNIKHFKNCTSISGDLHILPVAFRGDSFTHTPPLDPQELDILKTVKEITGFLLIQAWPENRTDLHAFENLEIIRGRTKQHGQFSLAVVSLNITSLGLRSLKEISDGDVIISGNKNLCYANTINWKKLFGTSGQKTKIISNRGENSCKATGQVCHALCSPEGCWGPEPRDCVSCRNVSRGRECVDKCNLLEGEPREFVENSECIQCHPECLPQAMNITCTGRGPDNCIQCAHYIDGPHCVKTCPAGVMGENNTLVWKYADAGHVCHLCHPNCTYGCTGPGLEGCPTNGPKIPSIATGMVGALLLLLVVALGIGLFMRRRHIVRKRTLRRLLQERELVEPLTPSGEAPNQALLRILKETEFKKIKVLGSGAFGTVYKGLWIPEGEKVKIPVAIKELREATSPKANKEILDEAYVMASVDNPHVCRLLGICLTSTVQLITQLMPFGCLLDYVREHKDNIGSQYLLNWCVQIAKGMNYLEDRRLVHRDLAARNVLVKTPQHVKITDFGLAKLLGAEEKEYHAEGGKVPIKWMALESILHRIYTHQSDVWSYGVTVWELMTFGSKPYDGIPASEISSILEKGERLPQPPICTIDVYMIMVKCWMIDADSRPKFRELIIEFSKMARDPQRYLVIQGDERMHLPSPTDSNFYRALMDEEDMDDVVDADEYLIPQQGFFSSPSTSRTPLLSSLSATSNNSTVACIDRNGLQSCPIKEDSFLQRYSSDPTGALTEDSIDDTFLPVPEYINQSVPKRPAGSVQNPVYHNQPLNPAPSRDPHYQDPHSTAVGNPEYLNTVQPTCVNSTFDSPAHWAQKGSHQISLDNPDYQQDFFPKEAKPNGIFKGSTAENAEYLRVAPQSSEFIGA

Structure (SMILES) | Activity
O=C(CSc1nc(O)cc(-c2ccccc2)n1)N1c2ccccc2CCc2ccccc21 | inactive
C=CCOc1ccc2c(c1)C(=NO)c1cc(OCC=C)ccc1-2 | inactive
O=NC1=C(NNc2ccccc2)C(=O)c2ccccc21 | inactive
Nc1[nH]nc2nc(-c3ccco3)c3c(c12)CCCC3 | inactive

Further lines, results first:

Activity | Structure (SMILES)
inactive | Oc1[nH]c2ccc(I)cc2c1/N=N/c1cccc2cccnc12
inactive | Cc1ccc(-c2cc(NC(=O)c3cccs3)[nH]n2)cc1
40% | Cc1cccc(-n2ncc3c(NCc4ccc5c(c4)OCO5)ncnc32)c1

molecular target: T1, Epidermal growth factor receptor; test: Inhibition of EGFR kinase activity; conditions: not given
Summary of the method: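 EGFR purified from A431 cells, incubated with compound at varying concentrations for 30 min at room temperature. Kinase reaction then started with ATP/MgCl2 and run 30 min at 30 °C. Activity expressed as percent of inhibitor-free control; mean ± standard deviation from 1 to 3 experiments in triplicate.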

IC50 [µM] | Structure (SMILES)
15 | Cc1cccc(-n2ncc3c(NCc4ccc5c(c4)OCO5)ncnc32)c1

molecular target: T1, Epidermal growth factor receptor; test: Inhibition of EGFR kinase activity at 100 uM in presence of 2.5 uM ATP; set-up: scale not given: the % may be the effect or the level left; conditions: not given
Summary of the method: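 EGFR purified from A431 cells, pre-incubated 30 min with 100 µM compound before kinase activity measurement. ATP held at 2.5 µM, four times below the Km for this enzyme preparation. Control was 2% DMSO. Mean ± standard deviation from 2–5 experiments in triplicate.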

Structure (SMILES) | Activity [%]
O=C(CSc1nc(O)cc(-c2ccccc2)n1)N1c2ccccc2CCc2ccccc21 | 41.1
C=CCOc1ccc2c(c1)C(=NO)c1cc(OCC=C)ccc1-2 | 55.3
O=NC1=C(NNc2ccccc2)C(=O)c2ccccc21 | 50.3
Nc1[nH]nc2nc(-c3ccco3)c3c(c12)CCCC3 | 44.5

Continued, values first:

Activity [%] | Structure (SMILES)
50 | Oc1[nH]c2ccc(I)cc2c1/N=N/c1cccc2cccnc12
44.1 | Cc1ccc(-c2cc(NC(=O)c3cccs3)[nH]n2)cc1
48.4 | Cc1cccc(-n2ncc3c(NCc4ccc5c(c4)OCO5)ncnc32)c1

system: A-431; test: Antiproliferative activity against A431 cells at 50 uM by MTT assay after 48 hrs; assay type: functional, cell-based; conditions: Homo sapiens
Summary of the method: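 A431 cells exposed to 50 µM compound for 2 days; viability read by MTT. Controls grown in 0.5% DMSO. Values are percentage of control, mean ± standard deviation from three experiments run in quadruplicate.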

Structure (SMILES) | Activity
O=C(CSc1nc(O)cc(-c2ccccc2)n1)N1c2ccccc2CCc2ccccc21 | Active
Oc1[nH]c2ccc(I)cc2c1/N=N/c1cccc2cccnc12 | Active
C=CCOc1ccc2c(c1)C(=NO)c1cc(OCC=C)ccc1-2 | Active
Cc1ccc(-c2cc(NC(=O)c3cccs3)[nH]n2)cc1 | inactive
Cc1cccc(-n2ncc3c(NCc4ccc5c(c4)OCO5)ncnc32)c1 | Active
Nc1[nH]nc2nc(-c3ccco3)c3c(c12)CCCC3 | Active

system: BT-474; test: Antiproliferative activity against BT474 cells at 50 uM by MTT assay; assay type: functional, cell-based; conditions: Homo sapiens

Structure (SMILES) | Activity
O=C(CSc1nc(O)cc(-c2ccccc2)n1)N1c2ccccc2CCc2ccccc21 | Active
Oc1[nH]c2ccc(I)cc2c1/N=N/c1cccc2cccnc12 | Active
C=CCOc1ccc2c(c1)C(=NO)c1cc(OCC=C)ccc1-2 | Active
Cc1ccc(-c2cc(NC(=O)c3cccs3)[nH]n2)cc1 | inactive
O=NC1=C(NNc2ccccc2)C(=O)c2ccccc21 | Active
Cc1cccc(-n2ncc3c(NCc4ccc5c(c4)OCO5)ncnc32)c1 | Active
Nc1[nH]nc2nc(-c3ccco3)c3c(c12)CCCC3 | Active

system: MDA-MB-435; test: Antiproliferative activity against MDA-MB-435 cells at 50 uM by MTT assay; assay type: functional, cell-based; conditions: Homo sapiens

Structure (SMILES) | Activity
O=C(CSc1nc(O)cc(-c2ccccc2)n1)N1c2ccccc2CCc2ccccc21 | Active
Oc1[nH]c2ccc(I)cc2c1/N=N/c1cccc2cccnc12 | Active
C=CCOc1ccc2c(c1)C(=NO)c1cc(OCC=C)ccc1-2 | Active
Cc1ccc(-c2cc(NC(=O)c3cccs3)[nH]n2)cc1 | inactive
O=NC1=C(NNc2ccccc2)C(=O)c2ccccc21 | Active
Cc1cccc(-n2ncc3c(NCc4ccc5c(c4)OCO5)ncnc32)c1 | Active
Nc1[nH]nc2nc(-c3ccco3)c3c(c12)CCCC3 | Active

system: MDA-MB-468; test: Antiproliferative activity against MDA-MB-468 cells at 50 uM by MTT assay; assay type: functional, cell-based; conditions: Homo sapiens

Structure (SMILES) | Activity
O=C(CSc1nc(O)cc(-c2ccccc2)n1)N1c2ccccc2CCc2ccccc21 | Active
Oc1[nH]c2ccc(I)cc2c1/N=N/c1cccc2cccnc12 | Active
C=CCOc1ccc2c(c1)C(=NO)c1cc(OCC=C)ccc1-2 | Active
Cc1ccc(-c2cc(NC(=O)c3cccs3)[nH]n2)cc1 | inactive
O=NC1=C(NNc2ccccc2)C(=O)c2ccccc21 | Active
Cc1cccc(-n2ncc3c(NCc4ccc5c(c4)OCO5)ncnc32)c1 | Active
Nc1[nH]nc2nc(-c3ccco3)c3c(c12)CCCC3 | Active

system: A-431; test: Antiproliferative activity against A431 cells by MTT assay; assay type: functional, cell-based; conditions: Homo sapiens
Summary of the method: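 A431 cells grown with increasing compound concentrations; proliferation measured by MTT 48 h after treatment. Two experiments performed in triplicate.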

IC50 [µM] | Structure (SMILES)
1 | Oc1[nH]c2ccc(I)cc2c1/N=N/c1cccc2cccnc12
6 | O=NC1=C(NNc2ccccc2)C(=O)c2ccccc21
